Test results taken from ChEMBL document CHEMBL1138791, “Acyl sulfonamide anti-proliferatives: benzene substituent structure-activity relationships for a novel class of antitumor agents” (J Med Chem, 2004).

Assays:
[1] = test system: L1210; test: Diameter of zone of inhibition for cell colony formation of leukemia L1210 at the dose of 200 ug; type: functional, Mus musculus
Summary of the method: (§1)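 Soft agar disk diffusion: leukemia (L1210), solid tumor (HCT116, or colon H15) and normal fibroblast cells seeded in soft agar in separate 60 mm dishes. Compound applied to a filter paper disk (dose in μg/disk) set on the agar. Colony-formation inhibition zones read after 6–7 days at 37 °C. 200 zone units = 6.5 mm; 950 = total inhibition; a range marks partial colony shrinkage. n > 2 unless noted.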

[2] = Diameter of zone of inhibition for cell colony formation of normal fibroblast at the dose of 200 ug; Range is 0-11.7; type: functional, Homo sapiens; summary of the method: as §1
[3] = test system: HCT-116; test: Diameter of zone of inhibition for cell colony formation of solid tumor HCT116 at the dose of 200 ug; type: functional, Homo sapiens
Summary of the method: (§2)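 HCT116, L1210 leukaemia and normal fibroblast cells were seeded in soft agar in separate 60 mm dishes. The compound was applied to a filter-paper disk laid on the agar. Colony-formation inhibition zones were read after 6–7 days at 37 °C and expressed in zone units (200 units = 6.5 mm; 950 = total inhibition; 0 = none). n > 2 unless otherwise indicated.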

[4] = test system: L1210; test: Diameter of zone of inhibition for cell colony formation of leukemia L1210 at the dose of 210 ug; Range is 6.5-8.125; type: functional, Mus musculus; summary of the method: as §1
[5] = test system: HCT-116; test: Diameter of zone of inhibition for cell colony formation of solid tumor HCT116 at the dose of 210 ug; type: functional, Homo sapiens; summary of the method: as §2
[6] = Diameter of zone of inhibition for cell colony formation of normal fibroblast at the dose of 210 ug; Range is 0-9.425; type: functional, Homo sapiens; summary of the method: as §1
[7] = Diameter of zone of inhibition for cell colony formation of normal fibroblast at the dose of 190 ug; Range is 0-8.775; type: functional, Homo sapiens; summary of the method: as §1
[8] = test system: L1210; test: Diameter of zone of inhibition for cell colony formation of leukemia L1210 at the dose of 190 ug; Range is 0-6.825; type: functional, Mus musculus; summary of the method: as §1
[9] = test system: HCT-116; test: Diameter of zone of inhibition for cell colony formation of solid tumor HCT116 at the dose of 190 ug; type: functional, Homo sapiens; summary of the method: as §1
[10] = Diameter of zone of inhibition for cell colony formation of normal fibroblast at the dose of 190 ug; Range is 0-16.575; type: functional, Homo sapiens; summary of the method: as §1
[11] = test system: L1210; test: Diameter of zone of inhibition for cell colony formation of leukemia L1210 at the dose of 190 ug; Range is 0-10.4; type: functional, Mus musculus; summary of the method: as §1
[12] = Diameter of zone of inhibition for cell colony formation of normal fibroblast at the dose of 210 ug; type: functional, Homo sapiens; summary of the method: as §1
[13] = test system: L1210; test: Diameter of zone of inhibition for cell colony formation of leukemia L1210 at the dose of 210 ug; Range is 0-8.125; type: functional, Mus musculus; summary of the method: as §1
[14] = test system: L1210; test: Diameter of zone of inhibition for cell colony formation of leukemia L1210 at the dose of 190 ug; type: functional, Mus musculus; summary of the method: as §1
[15] = Diameter of zone of inhibition for cell colony formation of normal fibroblast at the dose of 190 ug; type: functional, Homo sapiens; summary of the method: as §1
[16] = test system: L1210; test: Diameter of zone of inhibition for cell colony formation of leukemia L1210 at the dose of 210 ug; type: functional, Mus musculus; summary of the method: as §1
[17] = Diameter of zone of inhibition for cell colony formation of normal fibroblast at the dose of 190 ug; Range is 0-.975; type: functional, Homo sapiens; summary of the method: as §1
[18] = test system: Mus musculus; test: Tumor growth delay of human HCT116 colorectal carcinoma in mice after intravenous administration at dose of 100 mg/kg; type: functional
[19] = test system: HCT-116; test: Diameter of zone of inhibition for cell colony formation of solid tumor HCT116 at the dose of 210 ug: range is 6.5-8.125; type: functional, Homo sapiens; summary of the method: as §2
[20] = Diameter of zone of inhibition for cell colony formation of normal fibroblast at the dose of 210 ug; Range is 0-6.5; type: functional, Homo sapiens; summary of the method: as §1
[21] = test system: L1210; test: Diameter of zone of inhibition for cell colony formation of leukemia L1210 at the dose of 210 ug; Range is 0-11.375; type: functional, Mus musculus; summary of the method: as §1
[22] = Diameter of zone of inhibition for cell colony formation of normal fibroblast at the dose of 210 ug; Range is 0-13; type: functional, Homo sapiens; summary of the method: as §1
[23] = Diameter of zone of inhibition for cell colony formation of normal fibroblast at the dose of 200 ug; Range is 0-16.9; type: functional, Homo sapiens; summary of the method: as §1
[24] = test system: L1210; test: Diameter of zone of inhibition for cell colony formation of leukemia L1210 at the dose of 200 ug; Range is 0-9.1; type: functional, Mus musculus; summary of the method: as §1
[25] = test system: SW-620; test: Growth inhibitory activity against human colon SW620 cell line; type: functional
Summary of the method: (§3)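 Cell-line screen run at NCI by published procedures. […] The mean graph midpoint is taken across all human cancer cell lines successfully tested.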

[26] = test system: RXF 393; test: Growth inhibitory activity against human renal RXF-393 cell line; type: functional; summary of the method: as §3
[27] = test system: HL-60; test: Growth inhibitory activity against human leukemia HL-60 (TB) cell line; type: functional; set-up: unit not given here
[28] = test system: HT-29; test: Growth inhibitory activity against human colon HT-29 cell line; type: functional; summary of the method: as §3
[29] = test system: L1210; test: Diameter of zone of inhibition for cell colony formation of leukemia L1210 at the dose of 190 ug; Range is 0-5.525; type: functional, Mus musculus; summary of the method: as §1
[30] = Diameter of zone of inhibition for cell colony formation of normal fibroblast at the dose of 190 ug; Range is 0-13.65; type: functional, Homo sapiens; summary of the method: as §1
[31] = test system: HCT-116; test: Growth inhibitory activity against human colon HCT116 cell line; type: functional; summary of the method: as §3
[32] = test system: NCI-H522; test: Growth inhibitory activity against human lung NCI-H522 cell line; type: functional; summary of the method: as §3
[33] = test system: MCF7; test: Growth inhibitory activity against human breast MCF-7 cell line; type: functional; summary of the method: as §3
[34] = test system: Panel (Carcinoma cell lines); test: Mean graph mid point value for cytotoxic activity against human cancer cell lines was determined; type: functional; summary of the method: as §3

O=C(NS(=O)(=O)c1ccc(Cl)cc1)c1ccc(C(F)(F)F)cc1C(F)(F)F
Inhibition [1]: 0 mm
Inhibition [2]: 11.7 mm
Inhibition [3]: 16.9 mm

O=C(NS(=O)(=O)c1ccc(-c2ccccc2)cc1)c1ccc(Cl)cc1Cl
Inhibition [4]: 8.12 mm
Inhibition [5]: 16.25 mm
Inhibition [6]: 9.42 mm

O=C(NS(=O)(=O)c1ccc(Br)c(Br)c1)c1ccc(Cl)cc1Cl
Inhibition [7]: 8.77 mm
Inhibition [8]: 6.82 mm
Inhibition [9]: 13.84 mm

Cc1ccc(S(=O)(=O)NC(=O)c2ccc(Cl)cc2Cl)cc1
Inhibition [10]: 16.57 mm
Inhibition [9]: 27.3 mm
Inhibition [11]: 10.4 mm

Nc1cc(Cl)ccc1C(=O)NS(=O)(=O)c1ccc(Cl)cc1
Inhibition [12]: 8.77 mm
Inhibition [13]: 8.12 mm
Inhibition [5]: 19.82 mm

O=C(NS(=O)(=O)c1ccc(Cl)cc1)c1ccc([N+](=O)[O-])cc1
Inhibition [9]: 8.77 mm
Inhibition [14]: 6.5 mm
Inhibition [15]: 0 mm

O=C(NS(=O)(=O)c1ccccc1Cl)c1ccc(Cl)cc1Cl
Inhibition [12]: 0 mm
Inhibition [5]: 0 mm
Inhibition [16]: 0 mm

O=C(NS(=O)(=O)c1ccc(Cl)cc1)c1cccc(Br)c1
Inhibition [9]: 10.4 mm
Inhibition [17]: 0.97 mm
Inhibition [14]: 6.82 mm

CCc1c2c(nc3ccc(OC(=O)N4CCC(N5CCCCC5)CC4)cc13)-c1cc3c(c(=O)n1C2)COC(=O)[C@]3(O)CC.Cl
Growth delay [18]: 15 days

Cc1cccc(S(=O)(=O)NC(=O)c2ccc(Cl)cc2Cl)c1
Inhibition [19]: 8.12 mm
Inhibition [20]: 6.5 mm
Inhibition [16]: 6.5 mm

CN(C)c1ccc(S(=O)(=O)NC(=O)c2ccc(Cl)cc2Cl)cc1
Inhibition [5]: 28.75 mm
Inhibition [21]: 11.37 mm
Inhibition [22]: 13 mm

O=C(NS(=O)(=O)c1ccc(F)cc1)c1ccc(Cl)cc1Cl
Inhibition [23]: 16.9 mm
Inhibition [24]: 9.1 mm
Inhibition [3]: 28.6 mm

CN(C)c1ccc(C(=O)NS(=O)(=O)c2ccc(Cl)cc2)cc1
Inhibition [9]: 11.7 mm
Inhibition [14]: 5.85 mm
Inhibition [15]: 0 mm

COc1ccc(S(=O)(=O)NC(=O)c2ccc(Cl)cc2Cl)cc1
GI50 [25]: 9.5 µM
GI50 [26]: 6.4 µM
GI50 [27]: 38.9
GI50 [28]: 41.5 µM
Inhibition [29]: 5.52 mm
Inhibition [30]: 13.65 mm
Inhibition [9]: 21.12 mm
GI50 [31]: 3.5 µM
GI50 [32]: 39.6 µM
GI50 [33]: 23.9 µM
MGM [34]: 28.8
